Laboratory results as given in paper PMC9308755 (Chemmedchem, 2022).
Each block holds one compound with its values, some of them ahead of it.

Legend:
[1] = target: T1, mouse TRPC5 (Mus musculus, UniProt Q9QX29); test: Syncropatch automated patch clamp, inhibition of riluzole-induced TRPC5 currents; type: cell-based; conditions: for IC50: TRPC5 IC50, riluzole (30 μM)-induced TRPC5 current; for IC50 / TRPC5 activity (in words): Syncropatch
T1 sequence (Q9QX29 1-975): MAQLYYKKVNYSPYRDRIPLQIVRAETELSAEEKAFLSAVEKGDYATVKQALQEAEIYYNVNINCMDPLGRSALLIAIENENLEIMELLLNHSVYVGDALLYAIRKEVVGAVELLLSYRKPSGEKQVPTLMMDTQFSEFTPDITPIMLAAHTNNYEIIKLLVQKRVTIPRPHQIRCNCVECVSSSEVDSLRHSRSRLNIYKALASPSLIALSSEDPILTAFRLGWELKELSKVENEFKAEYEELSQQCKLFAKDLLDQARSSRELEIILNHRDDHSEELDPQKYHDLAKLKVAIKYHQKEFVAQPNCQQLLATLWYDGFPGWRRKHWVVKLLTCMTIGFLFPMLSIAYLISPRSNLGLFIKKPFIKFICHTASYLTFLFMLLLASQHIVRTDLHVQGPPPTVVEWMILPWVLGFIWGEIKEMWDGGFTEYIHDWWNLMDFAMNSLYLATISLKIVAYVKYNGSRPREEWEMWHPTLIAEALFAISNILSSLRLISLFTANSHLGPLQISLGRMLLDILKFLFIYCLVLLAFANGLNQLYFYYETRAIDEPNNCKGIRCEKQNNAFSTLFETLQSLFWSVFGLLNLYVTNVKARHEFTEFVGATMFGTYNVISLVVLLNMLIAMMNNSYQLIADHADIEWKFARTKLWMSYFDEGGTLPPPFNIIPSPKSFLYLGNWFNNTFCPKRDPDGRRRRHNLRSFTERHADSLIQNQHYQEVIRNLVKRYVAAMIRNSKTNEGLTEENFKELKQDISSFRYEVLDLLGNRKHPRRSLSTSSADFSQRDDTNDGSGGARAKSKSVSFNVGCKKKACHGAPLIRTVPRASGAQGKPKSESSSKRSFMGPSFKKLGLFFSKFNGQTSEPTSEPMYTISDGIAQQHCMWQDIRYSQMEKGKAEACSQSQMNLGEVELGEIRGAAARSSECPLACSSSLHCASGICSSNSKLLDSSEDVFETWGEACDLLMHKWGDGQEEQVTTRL
Method in brief: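 Doxycycline-induced (0.5–1 μg/mL, 3 days) Flp-In T-REx-293 cells stably expressing mouse TRPC5, used in automated patch clamp. 200 ms ramps from −100 to +100 mV every 5–10 s. 30 μM riluzole activates currents and stays present with compound. Only cells with doubly-rectifying currents kept. % inhibition compares 3 ramps after vs before compound, normalized to a reference inhibitor at 3 μM. IC50 from three-parameter fit.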

[2] = Mouse plasma protein binding; type: in vitro ADME
[3] = Mouse liver microsome stability; type: in vitro ADME; conditions: liver microsomes
[4] = Human liver microsome stability; type: in vitro ADME; conditions: liver microsomes
[5] = Human plasma protein binding; type: in vitro ADME
[6] = In vivo rat cassette PK; conditions: for Brain / Plasma: Rat cassette (0.25 mpk); for Brain: brain level for Kp; for Plasma: plasma level for Kp; for Kp / C0 / MRT inf / Vd / clearance / half-life / AUC: rat, intravenous; for Kp: brain/plasma, 0.25 mpk; for C0 / MRT inf / Vd / clearance / half-life: in vivo; for C0 / MRT inf / Vd / clearance / half-life / AUC: 0.25 mg/kg; for AUC: plasma

IC50 [1]: 0.84 ± 0.23 µM
fraction unbound [2]: 0.0217
CLint scaled [3]: 3200 mL/min/kg
mCLHEP [3]: 87.6 mL/min/kg
CLint scaled [4]: 239 mL/min/kg
hCLHEP [4]: 18.5 mL/min/kg
fraction unbound [5]: 0.01
Compound: Fc1cc(Cl)ccc1Cn1c(N2CCCC2)nc2ccccc21 [9 n, 1‐(4‐Chloro‐2‐fluorobenzyl)‐2‐(pyrrolidin‐1‐yl)‐1H‐benzo[d]imidazole]

IC50 [1]: 1.15 ± 0.25 µM
Compound: COc1ccc(Cn2c(N3CCCC3)nc3ccccc32)cc1 [9 f, 1‐(4‐Methoxybenzyl)‐2‐(pyrrolidin‐1‐yl)‐1H‐benzo[d]imidazole]

IC50 [1]: 0.54 ± 0.23 µM
fraction unbound [2]: 0.053
CLint scaled [3]: 370 mL/min/kg
mCLHEP [3]: 72.5 mL/min/kg
CLint scaled [4]: 38.1 mL/min/kg
hCLHEP [4]: 13.2 mL/min/kg
Brain [6]: 41.8
Plasma [6]: 69.7
Kp [6]: 0.6
C0 [6]: 221 ng/mL
MRT inf [6]: 38.5 min
Vd [6]: 1.8 L/kg
clearance [6]: 61.3 mL/min/kg
half-life [6]: 38.4 min
AUC [6]: 262 ng·h/mL
fraction unbound [5]: 0.068
Compound: N#Cc1cc(Cn2c(N3CCCC3)nc3ccccc32)ccc1F [9 o, 2‐Fluoro‐5‐((2‐(pyrrolidin‐1‐yl)‐1H‐benzo[d]imidazol‐1‐yl)methyl)benzonitrile]

IC50 [1]: 0.44 ± 0.14 µM
fraction unbound [2]: 0.013
CLint scaled [3]: 4260 mL/min/kg
mCLHEP [3]: 88.2 mL/min/kg
CLint scaled [4]: 278 mL/min/kg
hCLHEP [4]: 18.7 mL/min/kg
fraction unbound [5]: 0.013
Compound: Clc1ccc(Cn2c(N3CCCC3)nc3ccccc32)cc1 [9 e, 1‐(4‐Chlorobenzyl)‐2‐(pyrrolidin‐1‐yl)‐1H‐benzo[d]imidazole]

TRPC5 activity (in words) [1]: not productive
Compound: c1ccc(Cn2c(N3CCC4(CC3)CNC4)nc3ccccc32)cc1 [7 i, 7‐(1‐Benzyl‐1H‐benzo[d]imidazol‐2‐yl)‐2,7‐diazaspiro[3.5]nonane]

TRPC5 activity (in words) [1]: moderate activity
IC50 [1]: 12.3 µM
Compound: Cc1cc2nc(N3CCCC3)n(Cc3ccccc3)c2cc1C [14 b, 1‐Benzyl‐5,6‐dimethyl‐2‐(pyrrolidin‐1‐yl)‐1H‐benzo[d]imidazole]

IC50 [1]: 1.15 ± 0.33 µM
Compound: COc1ccc2c(c1)nc(N1CCCC1)n2Cc1ccccc1 [14 h, 1‐Benzyl‐5‐methoxy‐2‐(pyrrolidin‐1‐yl)‐1H‐benzo[d]imidazole]

TRPC5 activity (in words) [1]: not as active as 1
IC50 [1]: 7.55 ± 2.52 µM
Compound: O=c1[nH]ncc(-c2ccc3c(c2)nc(N2CCCC2)n3Cc2ccccc2)c1Cl [14 n, 5‐(1‐Benzyl‐2‐(pyrrolidin‐1‐yl)‐1H‐benzo[d]imidazol‐5‐yl)‐4‐chloropyridazin‐3(2H)‐one]

IC50 [1]: 4.3 ± 1.63 µM
fraction unbound [2]: 0.036
CLint scaled [3]: 530 mL/min/kg
mCLHEP [3]: 77.0 mL/min/kg
CLint scaled [4]: 164 mL/min/kg
hCLHEP [4]: 17.9 mL/min/kg
fraction unbound [5]: 0.044
Compound: c1ccc(Cn2c(N3CCCC3)nc3ccccc32)cc1 [7 c, 1‐Benzyl‐2‐(pyrrolidin‐1‐yl)‐1H‐benzo[d]imidazole]

IC50 [1]: 0.59 ± 0.14 µM
Compound: Fc1ccc(Cn2c(N3CCCC3)nc3ccccc32)cc1 [9 c, 1‐(4‐Fluorobenzyl)‐2‐(pyrrolidin‐1‐yl)‐1H‐benzo[d]imidazole]

IC50 [1]: 2.69 µM
Compound: Fc1ccccc1Cn1c(N2CCCC2)nc2ccccc21 [9 a, 1‐(2‐Fluorobenzyl)‐2‐(pyrrolidin‐1‐yl)‐1H‐benzo[d]imidazole]

Compound: Clc1ccc(Cn2c(N3CCCC3)nc3ccccc32)cn1 [9 t, 1‐((6‐Chloropyridin‐3‐yl)methyl)‐2‐(pyrrolidin‐1‐yl)‐1H‐benzo[d]imidazole]
IC50 [1]: 3.11 ± 0.94 µM
inhibition at 3 µM ([1]; read-out: % Inhibition @ 3 μM): 127%

TRPC5 activity (in words) [1]: not productive
Compound: CN1CCC(N2CCN(c3nc4ccccc4n3Cc3ccccc3)CC2)CC1 [7 h, 1‐Benzyl‐2‐(4‐(1‐methylpiperidin‐4‐yl)piperazin‐1‐yl)‐1H‐benzo[d]imidazole]

TRPC5 activity (in words) [1]: moderate activity
Compound: c1ccc(Cn2c(CCN3CCCC3)nc3ccccc32)cc1 [7 j, 1‐Benzyl‐2‐(2‐(pyrrolidin‐1‐yl)ethyl)‐1H‐benzo[d]imidazole]

IC50 [1]: 0.72 ± 0.21 µM
fraction unbound [2]: 0.108
CLint scaled [3]: 796 mL/min/kg
mCLHEP [3]: 80.9 mL/min/kg
CLint scaled [4]: 103 mL/min/kg
hCLHEP [4]: 16.8 mL/min/kg
fraction unbound [5]: 0.041
Compound: CCCNc1nc2ccccc2n1Cc1ccccc1 [7 f, 1‐Benzyl‐N‐propyl‐1H‐benzo[d]imidazol‐2‐amine]

IC50 [1]: 0.902 ± 0.34 µM
Compound: Cc1ccc(Cn2c(N3CCCC3)nc3ccccc32)cc1 [9 k, 1‐(4‐Methylbenzyl)‐2‐(pyrrolidin‐1‐yl)‐1H‐benzo[d]imidazole]

IC50 [1]: 0.72 ± 0.21 µM
Compound: Clc1cccc(Cn2c(N3CCCC3)nc3ccccc32)c1 [9 d, 1‐(3‐Chlorobenzyl)‐2‐(pyrrolidin‐1‐yl)‐1H‐benzo[d]imidazole]

TRPC5 activity (in words) [1]: not active
Compound: CC1CCCCN1c1nc2ccccc2n1Cc1ccc(Cl)cc1 (stereo not shown) [16 a, 1‐(4‐Chlorobenzyl)‐2‐(2‐methylpiperidin‐1‐yl)‐1H‐benzo[d]imidazole]

TRPC5 activity (in words) [1]: inactive
Compound: O=S(=O)(c1ccccc1)n1c(N2CCCC2)nc2ccccc21 [9 v, 1‐(Phenylsulfonyl)‐2‐(pyrrolidin‐1‐yl)‐1H‐benzo[d]imidazole]

IC50 [1]: 0.068 ± 0.106 µM
fraction unbound [2]: 0.036
CLint scaled [3]: 867 mL/min/kg
mCLHEP [3]: 81.6 mL/min/kg
CLint scaled [4]: 127 mL/min/kg
hCLHEP [4]: 17.4 mL/min/kg
Brain [6]: 163
Plasma [6]: 77.5
Kp [6]: 2.1
C0 [6]: 140 ng/mL
MRT inf [6]: 37.9 min
Vd [6]: 2.3 L/kg
clearance [6]: 57.8 mL/min/kg
half-life [6]: 43.3 min
AUC [6]: 291 ng·h/mL
fraction unbound [5]: 0.014
Compound: CCCNc1nc2ccccc2n1Cc1ccc(Cl)cc1 [16 f, 1‐(4‐Chlorobenzyl)‐N‐propyl‐1H‐benzo[d]imidazol‐2‐amine]

IC50 [1]: 2.89 ± 0.7 µM
Compound: C[C@@H]1CCCN1c1nc2ccccc2n1Cc1ccc(Cl)cc1 [16 e, (R)‐1‐(4‐Chlorobenzyl)‐2‐(2‐methylpyrrolidin‐1‐yl)‐1H‐benzo[d]imidazole]

IC50 [1]: 1.78 ± 0.43 µM
Compound: COc1ccc(Cn2c(N3CCCC3)nc3ccccc32)cc1F [9 g, 1‐(3‐Fluoro‐4‐methoxybenzyl)‐2‐(pyrrolidin‐1‐yl)‐1H‐benzo[d]imidazole]

TRPC5 activity (in words) [1]: not active
Compound: O=S1(=O)CCN(c2nc3ccccc3n2Cc2ccc(Cl)cc2)CC1 [16 c, 4‐(1‐(4‐Chlorobenzyl)‐1H‐benzo[d]imidazol‐2‐yl)thiomorpholine‐1,1‐dioxide]

IC50 [1]: 1.3 ± 0.31 µM
Compound: CC(C)CCNc1nc2ccccc2n1Cc1ccccc1 [7 g, 1‐Benzyl‐N‐isopentyl‐1H‐benzo[d]imidazol‐2‐amine]

IC50 [1]: 1.49 ± 0.31 µM
Compound: Fc1cccc(Cn2c(N3CCCC3)nc3ccccc32)c1 [9 b, 1‐(3‐Fluorobenzyl)‐2‐(pyrrolidin‐1‐yl)‐1H‐benzo[d]imidazole]

IC50 [1]: 1.9 µM
Compound: Cc1cccc(Cn2c(N3CCCC3)nc3ccccc32)c1 [9 l, 1‐(3‐Methylbenzyl)‐2‐(pyrrolidin‐1‐yl)‐1H‐benzo[d]imidazole]

TRPC5 activity (in words) [1]: not active
Compound: CC1CCN(c2nc3ccccc3n2Cc2ccc(Cl)cc2)CC1 [16 b, 1‐(4‐Chlorobenzyl)‐2‐(4‐methylpiperidin‐1‐yl)‐1H‐benzo[d]imidazole]

TRPC5 activity (in words) [1]: inactive
Compound: O=C(c1ccccc1)n1c(N2CCCC2)nc2ccccc21 [9 u, Phenyl(2‐(pyrrolidin‐1‐yl)‐1H‐benzo[d]imidazol‐1‐yl)methanone]
